Screens as filed in PubChem BioAssay.
EBI2 block – antagonists of human EBI2 receptor. P32249. EBI2 beta-arrestin recruitment, luminescence, 7a,25-OHC stimulated. inhibition, % at 5 µM. 360,000 tested, 0.81% active. AID 651636; in the data active means inhibition above about 38%;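 further: enzyme fragment complementation signal reports receptor beta-arrestin coupling in cells; 0% = agonist plus DMSO wells and 100% = wells without agonist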
APJ agonist – agonists of human APJ apelin receptor; P35414; CHO-K1 APJ PathHunter beta-arrestin, luminescence; 0% DMSO wells, 100% apelin; activation, % at 20 µM; 330,000 tested, 0.11% active;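 active means activation more than six SD over the plate average, tested at 20 µM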;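 further: 0% = DMSO alone and 100% = apelin-13 at 10 nM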
Target sequence (P35414 whole entry, looked up): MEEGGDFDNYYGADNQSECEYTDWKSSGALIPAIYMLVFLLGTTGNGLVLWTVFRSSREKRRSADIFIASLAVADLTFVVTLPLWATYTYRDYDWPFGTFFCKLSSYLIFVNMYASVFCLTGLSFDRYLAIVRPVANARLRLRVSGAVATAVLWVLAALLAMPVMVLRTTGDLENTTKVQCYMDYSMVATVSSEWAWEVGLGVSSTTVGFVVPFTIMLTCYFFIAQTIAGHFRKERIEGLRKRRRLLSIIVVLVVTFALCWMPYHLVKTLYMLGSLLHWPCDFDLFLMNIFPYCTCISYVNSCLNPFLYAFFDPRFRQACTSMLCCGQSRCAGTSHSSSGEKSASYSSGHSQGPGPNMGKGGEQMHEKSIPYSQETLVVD
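Test system: CHO-K1 APJ beta-arrestin complementation cell line. Amount: cell density 1000 per well. Controls: DMSO negative, 10 nM Apelin-13 positive. Signal: luminescent beta-gal fragment complementation, chemiluminescent substrate. Read-out basis: agonist-driven arrestin binding to APJ. Timing: compound stimulation 90 min at 25 °C, detection 60 min.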
APJ antag – APJ receptor antagonism; P35414; CHO-K1 APJ beta-arrestin complementation, luminescence; inhibition, % at 20 µM; 330,000 tested, 0.32% active; AID 2521;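 active means inhibition above about 40% at 20 µM, limit read from the data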;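 further: cells challenged with 10 nM apelin-13 agonist together with compound; plate controls were apelin-13 plus DMSO wells for no effect and DMSO wells lacking apelin-13 for full effect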
CXCR6 block – CXCR6 (human) receptor inhibition; O00574; CHO-K1 PathHunter CXCR6 beta-arrestin, luminescence; inhibition, % at 20 µM; 360,000 tested, 0.36% active; AID 602244; in the data active means inhibition above about 34%, passing the limit was not always enough;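 further: antagonist mode with CXCL16 agonist at 10 nM final; 0% = 10 nM CXCL16 with DMSO and 100% = unstimulated wells without agonist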
CCR6 antagonist – blocks CCL20-driven beta-arrestin recruitment at human CCR6 | P51684 | CHO-K1 CCR6 PathHunter beta-arrestin, luminescence, CCL20-stimulated | inhibition, % at 20 µM | 340,000 tested, 0.49% active | AID 493098;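 active means compounds whose inhibition of the agonist-driven luminescence signal at 20 µM reaches about 50%, limit read from the data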;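 further: cells stimulated with CCL20 at 14 nM final; plate controls were DMSO with CCL20 for no effect and DMSO without agonist for full effect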
APJ antag confirm – APJ receptor antagonism confirmation. inhibition, % at 20 µM. APJ beta-arrestin recruitment, luminescence, antagonist mode. 950 tested, 66% active. shares compounds with APJ antag. AID 2766; in the data active means inhibition above about 50%
An asterisk follows results filed as active; . = no result given. An excerpt weighted towards active compounds, which were near 1.5% of everything screened.

SMILES	EBI2 block	APJ agonist	APJ antag	CXCR6 block	CCR6 antagonist	APJ antag confirm
CNc1ncnc2c1ncn2[C@H]1CN(CCOC)C[C@@H](CO)O1	-6	.	.	7	.	.
Cn1cccc1Cc1nnc(SCC(=O)N2CCCC2)n1CCc1ccccc1	6	-3	-75	-3	7	.
COc1ccc(CCNC(=O)Cc2ccccc2)cc1OC	1	-2	111*	3	17	27
Cc1nn(CC(=O)NCCCc2ccccc2)c(=O)c2cc3occc3n12	12	-1	41*	4	8	-2
CC(=O)Nc1ccc(NCc2cccs2)cc1	-14	0	104*	-9	10	-2
CCN1/C(=C/c2ccc3cc(C)ccc3[n+]2CC)Sc2ccc3sccc3c21	3	6	40*	37	40	56*
O=C(N/N=C/c1cc(Cl)cc([N+](=O)[O-])c1O)NC12CC3CC(CC(C3)C1)C2	14	-4	42*	34	44	70*
COC(=O)c1ccc(N/N=C/c2cc([N+](=O)[O-])cc(OC)c2O)cc1	13	-8	59*	42*	57*	85*
COc1ccccc1CNc1nc(NCc2ccccc2)nc2ccsc12	-2	.	.	0	.	.
COc1cccc(/C=C/c2ccc3cccc(O)c3n2)c1	35	-11	45*	35	62*	88*
COc1ccc(S(=O)(=O)Nc2cc(S(=O)(=O)N3CCOCC3)ccc2OC)cc1	6	-1	-2	1	1	.
Cc1ccc(NC(=S)NNC(=O)c2ccc(N3CCOCC3)c([N+](=O)[O-])c2)cc1Cl	3	-7	42*	35	31	63*
O=C(CCN1C(=O)CC1c1ccco1)N1CCOCC1 (configuration not stated)	-2	.	.	-5	.	.
Cc1ccc(NS(=O)(=O)c2cc([N+](=O)[O-])ccc2N/N=C/c2sc(N3CCOCC3)nc2-c2ccccc2)c(C)c1	5	-9	68*	49*	60*	119*
CC1=NN(C(N)=S)C(=O)C1N=Nc1ccc([N+](=O)[O-])cc1 (configuration not stated)	7	-10	50*	46*	75*	81*
Cc1ccc(C)c(N=Nc2ccc(O)c3ncccc23)c1	12	-9	45*	5	63*	74*
CC(=O)c1ccc(OCCCC(=O)Nc2nnc(C3CC3)s2)cc1	3	-5	3	7	4	.
CCCCCCCCN1C(=O)[C@H](CC(=O)NCc2ccc(OC)c(OC)c2)C[C@@]2(C(=O)OC)CCCCC=C12	15	.	.	9	.	.
Cc1cccc(N=Nc2ccc(O)c3ncccc23)c1	32	-12	42*	37	33	83*
CN(C)[C@H]1CCN([C@@H]2CS(=O)(=O)N[C@H]2COCc2ccccc2)C1	-8	.	.	-9	.	.
O=C(COC(=O)c1ccc(OC(F)F)cc1)Nc1cccc(S(=O)(=O)NC2=NCCC2)c1	0	-4	5	-4	7	.
NC(=O)OCC(O)COc1ccc(Cl)cc1 (configuration not stated)	4	10	-5	-1	14	.
CC1(C(=O)NCc2ccc(Cl)cc2)CCN1C(=O)Cc1cccs1 (configuration not stated)	-4	.	.	1	.	.
FC(F)(F)c1cccc(NC(=S)Nc2ccc(Cl)cc2Cl)c1	-4	0	-7	-10	5	.
Cc1ccc(S(=O)(=O)N2CCN(Cc3nc4ccccc4[nH]3)CC2)cc1C	1	-2	21	4	-13	.
CCOc1cc(/C=C2\SC(=S)N(Nc3ccccc3)C2=O)ccc1O	16	-11	52*	44*	62*	108*
CC(C)C(NC(=O)c1ccc(C(C)(C)C)cc1)C(=O)NCc1ccccn1 (configuration not stated)	6	-6	41*	4	11	16
CCOC(=O)N1CC=C2C(C#N)=C(N)C(C#N)(C#N)[C@H](c3ccc(OCC)c(OCC)c3)[C@H]2C1	20	-3	22	6	17	.
CC1(C(=O)NS(=O)(=O)c2cccc(C#N)c2)CCN1C(=O)C1(c2ccccc2)CC1 (configuration not stated)	-3	.	.	-9	.	.
